# Source: PubChem
# TAAR1 ag: human TAAR1 agonists, primary screen, Fluo-8 calcium fluorescence, CHO RD-HGA16 cells; Trace amine-associated receptor 1 (Homo sapiens), Q96RJ0; vehicle wells 0%, saturating PEA agonist 100%; activation, % at 3 µM; hit rate 0.99% among 360,000;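 active = activation above the mean activation of all test compounds in the run plus 3 SD, cut at about 38% in these data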
#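 Test system: RD-HGA16 (CHO) cells co-expressing Gα16 and hTAAR1; dosing: one-point dosing at 3 µM (nominal); timing: 17-24 h seeding, 75 min 37 °C dye, 30 min RT; signal: kinetic Fluo-8 calcium fluorescence; read-out basis: % activation relative to PEA EC100 response; controls: DMSO and PEA EC100; replicates: n 1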
# CHO parental Ca: ATP-evoked calcium signal inhibitors, parental CHO, primary screen, counter-screen for OX1R antagonist project, cell-based, fluorescence, Fluo-8 calcium dye; hit rate 0.63% among 330,000; parental CHO-K1, ATP-induced calcium, Fluo-8 fluorescence; AID 463079, 2010; inhibition, % at 5.6 µM;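 active = inhibition above that plate's mean sample inhibition plus 3 SD, cut at about 26% in these data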;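 note: 0% = ATP-challenged DMSO wells and 100% = DMSO wells without ATP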
#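 Test system: parental CHO cells; detection: calcium-sensitive Fluo-8 fluorescence; evaluation: percent inhibition of calcium signal; also added: ATP as calcium-mobilizing challenge; repeats: one well per compound; control set: ATP-challenged DMSO wells low, unchallenged DMSO wells high; compound: single nominal dose of 5.6 µM per compound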
# OX1R antag-1: antagonists of human orexin 1 receptor (OX1R); Orexin/Hypocretin receptor type 1 (Homo sapiens), O43613; OX1R-expressing cells, FRET antagonist read-out; inhibition, % at 6.6 µM; hit rate 1.8% among 330,000; in the data active = inhibition mostly above about 38%, no sharp cut-off; inactive = mostly below about 40%;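 note: 0% = agonist challenge alone and 100% = reference antagonist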
# Target sequence (O43613 whole entry, looked up): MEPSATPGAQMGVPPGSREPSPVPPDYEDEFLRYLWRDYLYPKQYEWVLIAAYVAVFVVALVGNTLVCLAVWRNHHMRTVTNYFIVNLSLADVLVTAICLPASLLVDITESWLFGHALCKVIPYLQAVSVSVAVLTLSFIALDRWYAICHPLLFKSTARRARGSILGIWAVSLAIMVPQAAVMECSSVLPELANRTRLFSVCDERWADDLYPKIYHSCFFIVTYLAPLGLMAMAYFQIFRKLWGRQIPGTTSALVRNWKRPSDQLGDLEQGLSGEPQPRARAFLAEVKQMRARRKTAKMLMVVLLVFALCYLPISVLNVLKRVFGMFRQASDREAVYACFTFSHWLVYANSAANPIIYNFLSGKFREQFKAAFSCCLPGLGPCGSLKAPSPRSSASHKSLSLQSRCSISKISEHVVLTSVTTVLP
# GPR7 antagonist: GPR7 receptor antagonists, primary screen, cell-based, fluorescence, single concentration. Neuropeptides B/W receptor type 1 (Homo sapiens), P48145. GPR7-expressing cells, fluorescence antagonist assay. inhibition, % at 4.4 µM. hit rate 1.1% among 290,000. AID 1861, 2009; in the data active = inhibition above about 16%, passing the limit was not always enough;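 note: cells stimulated with the agonist NPW; 0% = agonist with vehicle and 100% = vehicle without agonist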
# OX1R antag-2: OX1R (HCRTR1) antagonists, primary screen, fluorescence, CHO/OX1R cells, Fluo-8 calcium, orexin A; Orexin/Hypocretin receptor type 1 (Homo sapiens), O43613; Fluo-8 calcium fluorescence; inhibition, % at 5 µM; hit rate 0.43% among 330,000; AID 434989, 2010;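 active = inhibition above its plate's threshold, mean inhibition of all tested compounds on the plate plus 3 SD, cut at about 37% in these data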;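 note: 0% = orexin A challenge wells and 100% = SB-334867-A antagonist wells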
# TAAR1 antagonist: human TAAR1 antagonists, primary screen, Fluo-8 calcium fluorescence, CHO RD-HGA16 cells; antagonist; inhibition, % at 3 µM; hit rate 1.5% among 360,000;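 active = inhibition above a per-plate cutoff, the mean inhibition of test compounds on that plate plus 3 SD, cut at about 49% in these data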;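 note: 0% = DMSO plus EC80 beta-PEA response and 100% = DMSO alone without agonist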
#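 Material: RD-HGA16 CHO cells with stable hTAAR1 and Gα16; Dosing: single nominal final test compound concentration of 3 µM; Schedule: seeding 17-24 h prior, 75-min 37 °C, 30-min RT dye loading; Detection: kinetic Fluo-8 calcium fluorescence measurement; Measure: % inhibition from peak post-agonist over basal fluorescence ratio; Benchmarks: vehicle and agonist controls.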
# OX1R Fluo8 conf: OX1R (HCRTR1) antagonists, confirmation, fluorescence, CHO/OX1R cells, Fluo-8 calcium, orexin A; inhibition, % at 5 µM; shares compounds with OX1R antag-2; hit rate 38% among 1,100; orexin A calcium Fluo-8 fluorescence; in the data active = inhibition above about 29%;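 note: 0% = agonist challenge alone and 100% = reference antagonist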
# CHO Ca counter: ATP-evoked calcium inhibition in parental CHO, counter-screen for OX1R antagonist project, cell-based, fluorescence, CHO-K1, triplicate; ATP-induced calcium, Fluo-8 fluorescence; shares compounds with OX1R antag-2; inhibition, % at 5.6 µM; hit rate 9.3% among 1,100;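 active = inhibition above a per-plate limit, the mean inhibition of that plate's test compounds plus 3 SD, cut at about 25% in these data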;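 note: 0% = ATP challenge with DMSO and 100% = DMSO without ATP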
# OX1R HTRF confirm: OX1R (HCRTR1) antagonists, confirmation, cell-based, HTRF; inhibition, % at 6.6 µM; hit rate 49% among 1,800; OX1R-expressing cells, HTRF antagonist assay; shares compounds with OX1R antag-1; in the data active = inhibition above about 55%;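 note: CHO cells expressing OX1R stimulated with orexin A at about EC80; 0% = agonist challenge alone and 100% = reference antagonist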
# CHO-K1 HTRF: signal inhibition in parental CHO-K1 cells, counter-screen for OX1R antagonist project, cell-based, HTRF | shares compounds with OX1R antag-1 | HTRF counterscreen | inhibition, % at 6.6 µM | hit rate 48% among 1,800 | AID 493232, 2011; in the data active = inhibition above about 17%;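 note: 0% = agonist challenge with vehicle and 100% = vehicle alone without agonist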
# TAAR1 ag confirm: human TAAR1 agonists, retest of hits, confirmation, Fluo-8 calcium fluorescence, CHO RD-HGA16 cells; activation, % at 3 µM; scaled: DMSO 0%, maximal phenethylamine 100%; shares compounds with TAAR1 ag; hit rate 82% among 2,400;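 active = activation above a cutoff set at the run's mean compound activation plus 3 SD, cut at about 39% in these data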
# Ga16 ag counter: nonselective calcium mobilization agonists, CHO-Ga16 cells, counter-screen for hTAAR1 agonist project, cell-based, fluorescence, CHO-Ga16 parental line | shares compounds with TAAR1 ag | AID 651787, 2012 | Fluo-8 calcium fluorescence; normalized to maximal ATP response, DMSO zero | activation, % at 3 µM | hit rate 50% among 2,400;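 active = activation above the run cutoff, the mean activation over all tested wells plus 3 SD, cut at about 12% in these data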;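 note: 0% = DMSO wells and 100% = maximal ATP response on the peak over basal ratio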
# TAAR1 desensitize: TAAR1 desensitization by agonist hits, confirmation, counter-screen for TAAR1 agonist project, cell-based, fluorescence, tachyphylaxis; hit rate 46% among 2,400; inhibition, % at 3 µM; CHO RD-HGA16 hTAAR1, Fluo-8 calcium, beta-PEA response inhibition; shares compounds with TAAR1 ag;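 active = inhibition above the run cutoff, the mean inhibition of all test compounds plus 3 SD, cut at about 49% in these data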;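 note: beta-PEA stimulus applied at its EC80; loss of beta-PEA calcium signal after compound pretreatment read as receptor desensitization; 0% = DMSO with beta-PEA at EC80 and 100% = DMSO alone without agonist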
# Ga16 antag count: inhibition of ATP-evoked calcium response in CHO-Ga16 cells, counter-screen for TAAR1 agonist project, cell-based, fluorescence; inhibition, % at 3 µM; CHO-Ga16 ATP-induced calcium, Fluo-8 fluorescence; AID 651952, 2012; hit rate 39% among 2,400; shares compounds with TAAR1 ag;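 active = inhibition above the plate's mean compound inhibition plus 3 SD, computed per plate, cut at about 22% in these data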;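 note: 0% = EC80 ATP with DMSO and 100% = DMSO wells without ATP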
# * hit, by the source's call; . = not tested or not shown. Rows were chosen to be rich in hits. Some 4.6% of all compounds tested hit in one or more screens of this group.
SMILES,TAAR1 ag,CHO parental Ca,OX1R antag-1,GPR7 antagonist,OX1R antag-2,TAAR1 antagonist,OX1R Fluo8 conf,CHO Ca counter,TAAR1 ag confirm,Ga16 ag counter,TAAR1 desensitize,Ga16 antag count,others
COc1cc(NC(=O)c2ccccc2Cl)ccc1NC(=O)c1cccs1,4,-7,9,-6,-25,0,.,.,.,.,.,.,
O=S(=O)(NCCc1csc(-c2ccccc2)n1)c1ccc2c(c1)OCCO2,94*,-14,83*,-7,13,34,.,.,62*,43*,32,24*,OX1R HTRF confirm=64*;CHO-K1 HTRF=1
Cc1ccc(Cn2c(=N)c(C(=O)NCc3ccco3)cc3c(=O)n4ccccc4nc32)cc1,0,-14,29,-2,-14,7,.,.,.,.,.,.,
O=C(C1CCN(c2ncnc3c2nc2n3CCCCC2)CC1)N1CCN(c2ccccc2F)CC1,4,-25,13,-12,-18,-4,.,.,.,.,.,.,
CCCc1nnc(NC(=O)Cn2c(=O)oc3cc(Br)ccc32)s1,121*,6,-2,-3,40,63*,28,11,106*,73*,75*,45*,
Cc1ccc(C)c(Cn2nnc(C(=O)Nc3ccc4c(c3)OCCO4)c2N)c1,102*,15,6,.,22,67*,36*,20,105*,55*,63*,30*,
Cc1ccc(Cc2c(-c3ccc(C#N)cc3)nc3c4ccccc4ccn23)cc1,-1,.,.,.,.,-14,.,.,.,.,.,.,
CCc1nc2ccc(C(=O)N3CCN(C(C)=O)CC3)cn2c1N(CC)C(=O)NCCc1ccccc1,2,.,.,.,.,-32,.,.,.,.,.,.,
CCOc1ccc(NS(=O)(=O)c2ccc(NC(=S)NC(=O)CC(C)C)cc2)cc1,72*,-1,9,5,29,61*,20,-8,70*,31*,68*,39*,
